Shown are actives, neighbours in structure and some others; about 1.8% of the full set was active somewhere.
Hck-Nef inh: blocks Nef-activated human Hck kinase; 0.68% of 220,000 active; AID 463187; Recombinant Hck-YEEI plus Nef, Z-Lyte FRET kinase assay; inhibition, % at 20 µM;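 active means Hck-Nef kinase inhibition above about 50%, limit read from the data; inactive means inhibition below that limit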;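 further: 0% = DMSO with Hck plus Nef and 100% = Hck alone without Nef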
Runt-SMMHC FRET: blocks binding of human RUNX1 Runt domain to CBFb-SMMHC. Q01196+Q13951. 0.74% of 220,000 active. AID 1434. Cerulean-Runt/Venus-CBFb-SMMHC FRET ratio 530/480, 1 h. inhibition, % at 20 µM;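 active means mean inhibition across duplicate retests at 20 µM reaching about 50%, limit read from the data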;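 further: 0% = DMSO wells and 100% = wells with excess untagged CBFb-SMMHC; inhibitors lower the FRET ratio by blocking Runt binding to CBFb-SMMHC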
Target sequence (Q01196 whole entry, looked up, the tested form may be a part): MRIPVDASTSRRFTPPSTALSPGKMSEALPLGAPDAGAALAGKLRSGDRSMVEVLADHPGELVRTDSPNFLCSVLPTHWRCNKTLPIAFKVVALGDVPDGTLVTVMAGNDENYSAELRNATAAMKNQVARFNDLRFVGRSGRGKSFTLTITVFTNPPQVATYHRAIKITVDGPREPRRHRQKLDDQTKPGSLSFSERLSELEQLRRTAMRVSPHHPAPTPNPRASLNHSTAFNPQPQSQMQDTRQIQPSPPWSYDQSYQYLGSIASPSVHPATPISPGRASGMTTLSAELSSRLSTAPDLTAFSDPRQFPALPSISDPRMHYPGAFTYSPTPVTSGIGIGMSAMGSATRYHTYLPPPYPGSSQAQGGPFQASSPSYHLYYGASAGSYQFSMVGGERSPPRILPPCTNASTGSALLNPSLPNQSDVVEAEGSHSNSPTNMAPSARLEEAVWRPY
Target sequence (Q13951 whole entry, looked up, the tested form may be a part): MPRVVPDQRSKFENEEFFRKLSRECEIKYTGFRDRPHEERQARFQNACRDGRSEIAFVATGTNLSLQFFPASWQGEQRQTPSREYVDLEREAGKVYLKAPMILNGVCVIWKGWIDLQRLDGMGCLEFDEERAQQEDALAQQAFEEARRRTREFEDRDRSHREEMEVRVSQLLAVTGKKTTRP
RanGTP-Impb inh: inhibitors of RanGTP-importin-beta interaction, primary screen, biochemical, FRET, CFP-Ran, YFP-importin-beta, homogeneous; cell-free CFP-Ran/YFP-importin-beta FRET ratio; inhibition, % (test concentration not listed); 1.1% of 300,000 active;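 active means more than half of the replicate wells show a fall in the fluorescence ratio signal beyond about 16%, limit read from the data, passing the limit was not always enough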;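 further: 0% = DMSO wells and 100% = Ran loaded with GDP instead of GTP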
Runt-CBFb FRET: blocks binding of human RUNX1 Runt domain to CBFb; inhibition, % at 20 µM; AID 1496; 0.46% of 220,000 active; Cerulean-Runt/Venus-CBFb FRET ratio 530/480, 1 h;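 active means inhibition over about 50% at 20 µM in the single-dose screen, limit read from the data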;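 further: 0% = DMSO wells and 100% = excess unlabeled CBFb competitor control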
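Doses: 20 µM compound in 1% DMSO | Material: Cerulean-labeled Runt domain protein | Amount: Each fluorescent fusion protein 100 nM | Schedule: Two 1 h room-temperature incubations shielded from light | Measured by: FRET fluorescence | Evaluation: Loss of energy transfer signal | Controls: Unlabeled CBFb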
YIC counter: counter-screen for RanGTP-importin-beta inhibitors: YIC FRET probe; shares compounds with RanGTP-Impb inh; Purified YIC probe, intramolecular FRET ratio YFP/CFP; IC50, µM; 40% of 1,000 active; AID 435026;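 active means fitted half-maximal inhibitory concentration no more than tenfold above the top dose tested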
* hit, by the source's call; u = inconclusive; x = not tested or not shown.

SMILES | Hck-Nef inh | Runt-SMMHC FRET | RanGTP-Impb inh | Runt-CBFb FRET | YIC counter
c1ccc(Nc2nc3ccccc3n3nnnc23)cc1 | 6 | 44 | 36* | 22 | 24*
O=C(O)c1ccc(S(=O)(=O)N2CCCCCC2)cc1 | 2 | -1 | 2 | 3 | x
CCOc1ccc(C)cc1S(=O)(=O)Nc1ccc(Cl)cn1 | -1 | 3 | 19* | -2 | >50
COCCC1CCCCN1C(=O)c1cccc(OC2CCN(C3CCCC3)CC2)c1 (configuration not stated) | 1 | 5 | 0 | 0 | x
Cc1ccc(OCC(=O)NNc2c3ccccc3nc3ccccc23)cc1 | 12 | 24 | 36* | 5 | >50
O=C(C1=C(O)C(=O)N(CC2CCCO2)C1c1cccc(Cl)c1)c1ccco1 (configuration not stated) | x | x | 3 | x | x
CCOC(=O)c1ccccc1NC(=O)COC(=O)C(CCSC)NC(=O)COc1ccccc1 (configuration not stated) | x | x | 24* | x | >50
Cc1ccc(C(=O)Nc2ncc(Cc3ccc(F)cc3)s2)o1 | 0 | 3 | 28* | -2 | >50
COc1cc(OC)cc(C(=O)NCCNc2nc3cc(C)cc(C)c3cc2C#N)c1 | x | x | 18* | x | 21*
Oc1c(C(Nc2nc3ccccc3s2)c2ccco2)ccc2cccnc12 (configuration not stated) | 0 | 4 | 22* | 7 | >50
COc1ccc(-n2cnc3cc(NCc4cccs4)ccc32)cc1 | 12 | 1 | 19* | -1 | >50
COC(=O)c1ccc(NC(=S)NC2c3ccccc3CC2O)cc1 (configuration not stated) | 24 | 2 | u | 2 | x
COC(=O)Nc1ccc(NC(C)=O)cc1 | 1 | 0 | 17* | -1 | >50
CC1(C)CC(=O)C=C(Nc2ccc(S(N)(=O)=O)cc2)C1 | 14 | 1 | 22* | 0 | >50
Cc1ccc2c(c1)C1C=CCC1C(C(=O)O)N2 (configuration not stated) | 8 | 10 | 2 | 2 | x
COc1cc([C@@H]2[C@H]3CN(C)CC=C3C(C#N)=C(N)C2(C#N)C#N)cc2c1OCO2 | 10 | 62* | 24* | 30 | 5.7*
COc1ccc(C(=O)/C=C/Nc2cccc(C)n2)cc1OC | 17 | 36 | 20* | 7 | 26*
CCc1ccc(N(C(=O)c2snc(C(N)=O)c2N)C(C(=O)NC2CCCC2)c2ccco2)cc1 (configuration not stated) | x | x | 5 | x | x
CCc1ccc(CN2CCC(n3nccc3NC(=O)c3ccccc3Cl)CC2)cc1 | x | x | 4 | x | x
O=C1NC(c2cccc([N+](=O)[O-])c2)Oc2ccccc21 (configuration not stated) | -1 | 1 | 22* | 2 | >50
N#CCCn1cc(C(=O)Nc2ccccc2Br)c(-c2cc3ccccc3o2)n1 | 0 | 4 | -2 | 0 | x
N#Cc1c(N)n(CCNC(=O)c2ccc(Cl)cc2)c2nc3ccccc3nc12 | 12 | 44 | 28* | 94* | 2*
O=C(Cc1cc(=O)oc2cc(O)ccc12)NCC1CCC(C(=O)O)CC1 (configuration not stated) | 62* | 62* | 32* | 108* | 9.8*
O=C(CSc1nnc(-c2ccc(F)cc2)o1)Nc1ccc(S(=O)(=O)N2CCCC2)cc1 | 2 | 1 | 17* | -2 | >50
c1ccc(-c2cn3nc(-c4ccccc4)c(-c4ccccc4)nc3n2)cc1 | -2 | -2 | -9 | x | x
SMILES | Hck-Nef inh | Runt-SMMHC FRET | RanGTP-Impb inh | Runt-CBFb FRET | YIC counter
CC1CCCCN1CCCNc1ccc(C(CC(N)=O)NC(=O)Cc2ccc(Cl)cc2)cc1[N+](=O)[O-] (configuration not stated) | x | x | -2 | x | x
CCOC(=O)C1(CC2CCCCO2)CCN(C(=O)Nc2ccc3c(c2)OCO3)CC1 (configuration not stated) | 5 | 4 | 22* | 1 | >50
NS(=O)(=O)c1ccc(S(=O)(=O)N(CCc2ccccc2)Cc2ccccn2)cc1 | x | x | 2 | x | x
O=c1cc(N2CCN(Cc3ccccc3)CC2)[nH]c(=O)n1-c1ccc(Br)cc1 | 1 | 0 | 31* | 3 | >50
COc1cc2sc3ccc(C#CC4(O)CCCCC4)cc3c(=O)c2cc1OC | x | x | 32* | x | 26*
O=C(c1ccc2oc(CCc3ccccc3)nc2c1)N1CC[C@H](O)C1 | x | x | 0 | x | x
Cc1cc2oc3cc(NCCC4CCCN4C)ccc3c(=O)c2cc1C (configuration not stated) | x | x | 31* | x | 8.9*
Cn1c(COc2ccccc2)nnc1SCCSc1nnc(COc2ccccc2)n1C | 3 | 2 | -1 | -2 | x
CCCN(Cc1nnc(-c2ccccc2Cl)o1)C(=O)c1cc(S(=O)(=O)N2CCOCC2)ccc1F | x | x | 1 | x | x
COc1cc(C(=O)NCCNc2nc3cc(C)ccc3cc2C#N)cc(OC)c1OC | x | x | 17* | x | 30*
CN(C)Cc1nnnn1-c1cccc(-n2nnnc2CN(C)C)c1 | 9 | 0 | 1 | 1 | x
CC(=O)[C@@H]1[C@@H](C)N(Cc2ccccc2)C(=O)N[C@H]1c1cccc(C(F)(F)F)c1 | 26 | -1 | 20* | -1 | >50
O=C(Nc1ccnc(-c2ccncc2)n1)c1ccc(Cl)cc1 | 24 | -7 | 23* | 2 | >50
COC(=O)COc1ccc2c(c1)O/C(=C\c1ccco1)C2=O | x | x | 18* | x | 29*
COc1ccc(N2C(=O)N3[C@H](c4ccc(Br)cc4)[C@@H]4C(=O)N(C(C)(C)C)C(=O)[C@@H]4[C@]3(Cc3ccccc3)C2=O)cc1 | x | x | 26* | x | >50
NC(=O)c1ccc(F)cc1 | 0 | x | 17* | x | >50
C/C(=N\NC(=O)C1CC1)c1ccc(C)cc1C | x | x | -2 | x | x
COc1ccc(NC(=O)c2cc3ccccc3cc2O)cc1 | x | x | 8 | x | x
NS(=O)(=O)c1ccc(N2CCN(CCOc3ccc(Cl)cc3)CC2)nc1 | x | x | 1 | x | x
O=C(COc1coc(CN2CCCc3ccccc32)cc1=O)Nc1ccccc1 | x | x | -2 | x | x
CCCn1c(NC(=O)c2ccccc2)nc2ccccc21 | 0 | 0 | 7 | 0 | x
c1nc2ccc(Cc3ccc4nc[nH]c4c3)cc2[nH]1 | x | x | 1 | x | x
CC1(C)CC(=O)C/C(=N/Nc2nc3ccccc3s2)C1 | 19 | -3 | 1 | 5 | x
CCOC(=O)c1sc(NC(=O)Nc2ccc(F)cc2)nc1C | 0 | 2 | 18* | 1 | >50
COc1ccccc1Nc1c2ccccc2nc2ccccc12 | x | x | 27* | x | >50
COc1ccc(C2OC(=O)CC2C(=O)NCc2ccc(Cl)cc2)cc1OC (configuration not stated) | 10 | 1 | -1 | 1 | x
CC(=O)N1CCC(N(CCN2CCOCC2)C(=O)Nc2ccc(Cl)c(Cl)c2)CC1 | 5 | x | 19* | x | >50
Cn1c(SCc2ccccc2F)nnc1-c1ccccn1 | 6 | -1 | 20* | 1 | >50
O=C1C(=O)N(CCS(=O)(=O)c2ccccc2)c2ccc(Cl)cc21 | x | x | 39* | x | >50
CNC(=S)Nc1ccc(C(N)=O)cc1 | 25 | -6 | 27* | 2 | >50
